Data reported in ChEMBL document CHEMBL1933027, “Time-dependent botulinum neurotoxin serotype A metalloprotease inhibitors” (Bioorg Med Chem, 2011).
Activity calls are given as the source filed them. The rule behind the calls is not given here. Peptide text beside a SMILES is read from it. * marks the point of attachment. X1 = O=C(C(S)Cc1ccccc1)*

How the values were obtained:
Lethal factor = target: T1, Lethal factor (Bacillus anthracis, UniProt P15917); assay: Inhibition of Bacillus anthracis lethal factor using MCA-KKVYPYPME[dnp]Kamide peptide substrate after 30 mins by FRET assay
T1 sequence (P15917 whole entry): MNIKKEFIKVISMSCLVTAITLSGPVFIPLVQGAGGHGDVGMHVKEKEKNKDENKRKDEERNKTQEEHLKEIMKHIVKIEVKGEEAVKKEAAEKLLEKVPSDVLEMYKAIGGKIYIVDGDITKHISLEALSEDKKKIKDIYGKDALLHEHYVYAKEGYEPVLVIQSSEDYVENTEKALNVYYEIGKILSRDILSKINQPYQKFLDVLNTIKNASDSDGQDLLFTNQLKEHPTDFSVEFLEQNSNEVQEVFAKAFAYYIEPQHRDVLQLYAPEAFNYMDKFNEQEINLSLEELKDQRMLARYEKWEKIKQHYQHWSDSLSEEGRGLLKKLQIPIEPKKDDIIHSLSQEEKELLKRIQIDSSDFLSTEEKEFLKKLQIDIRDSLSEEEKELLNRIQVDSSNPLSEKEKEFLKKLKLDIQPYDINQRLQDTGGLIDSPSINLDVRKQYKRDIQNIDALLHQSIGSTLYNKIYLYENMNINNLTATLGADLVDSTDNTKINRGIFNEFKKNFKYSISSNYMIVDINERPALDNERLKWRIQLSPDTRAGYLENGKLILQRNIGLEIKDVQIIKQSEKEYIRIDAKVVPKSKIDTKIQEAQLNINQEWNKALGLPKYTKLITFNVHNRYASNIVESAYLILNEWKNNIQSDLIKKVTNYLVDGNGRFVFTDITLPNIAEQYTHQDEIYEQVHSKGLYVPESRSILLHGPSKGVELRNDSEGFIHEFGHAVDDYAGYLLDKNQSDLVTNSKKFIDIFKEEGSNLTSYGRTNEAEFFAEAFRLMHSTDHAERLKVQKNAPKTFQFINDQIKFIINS

[1] = target: T2, Botulinum neurotoxin type A (Clostridium botulinum, UniProt P0DPI0); assay: Inhibition of Clostridium botulinum BoNT/A light chain-mediated SNAP-25 substrate cleavage after 40 mins by FRET assay
T2 sequence (P0DPI0 2-448 limits assumed): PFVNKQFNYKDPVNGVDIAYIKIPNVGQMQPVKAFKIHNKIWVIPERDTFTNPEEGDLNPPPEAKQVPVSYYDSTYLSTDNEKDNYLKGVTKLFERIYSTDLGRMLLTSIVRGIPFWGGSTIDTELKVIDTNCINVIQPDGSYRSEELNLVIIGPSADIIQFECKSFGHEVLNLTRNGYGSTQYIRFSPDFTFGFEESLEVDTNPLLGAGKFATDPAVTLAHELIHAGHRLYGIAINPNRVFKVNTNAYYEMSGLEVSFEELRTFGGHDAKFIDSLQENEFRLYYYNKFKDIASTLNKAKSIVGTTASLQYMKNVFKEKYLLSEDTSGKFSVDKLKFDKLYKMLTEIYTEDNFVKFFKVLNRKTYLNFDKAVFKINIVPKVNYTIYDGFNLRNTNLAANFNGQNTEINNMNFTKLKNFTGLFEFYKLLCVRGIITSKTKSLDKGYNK
Outline: (§1)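 Recombinant BoNT/A LC at 2 nM was incubated with 20 μM SNAP-25 peptide (AA 187–203, DnpK/daciaC-labelled) for 40 min at 37 °C. Cleaved-substrate fluorescence was read at 485 nm with excitation at 398 nm. IC50 is the compound concentration giving 50% inhibition, averaged over two experiments.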

[2] = target: T3, Lethal factor (Bacillus anthracis) (UniProt P15917); assay: Inhibition of Bacillus anthracis lethal factor using MCA-KKVYPYPME[dnp]Kamide peptide substrate at 100 uM after 30 mins by FRET assay
T3 sequence (whole entry): T1 sequence (P15917 whole entry)

[3] = target: Botulinum neurotoxin type A (Clostridium botulinum) (UniProt P0DPI0); assay: Inhibition of clostridium botulinum BoNT/A-mediated SNAP-25 substrate cleavage in chicken neurons at 30 uM preincubated for 15 mins before substrate addition
Botulinum neurotoxin type A (Clostridium botulinum), sequence (P0DPI0 2-448 limits assumed): as above

[4] = target: 72 kDa type IV collagenase (Homo sapiens, UniProt P08253); assay: Inhibition of human MMP2
72 kDa type IV collagenase, sequence (P08253 whole entry): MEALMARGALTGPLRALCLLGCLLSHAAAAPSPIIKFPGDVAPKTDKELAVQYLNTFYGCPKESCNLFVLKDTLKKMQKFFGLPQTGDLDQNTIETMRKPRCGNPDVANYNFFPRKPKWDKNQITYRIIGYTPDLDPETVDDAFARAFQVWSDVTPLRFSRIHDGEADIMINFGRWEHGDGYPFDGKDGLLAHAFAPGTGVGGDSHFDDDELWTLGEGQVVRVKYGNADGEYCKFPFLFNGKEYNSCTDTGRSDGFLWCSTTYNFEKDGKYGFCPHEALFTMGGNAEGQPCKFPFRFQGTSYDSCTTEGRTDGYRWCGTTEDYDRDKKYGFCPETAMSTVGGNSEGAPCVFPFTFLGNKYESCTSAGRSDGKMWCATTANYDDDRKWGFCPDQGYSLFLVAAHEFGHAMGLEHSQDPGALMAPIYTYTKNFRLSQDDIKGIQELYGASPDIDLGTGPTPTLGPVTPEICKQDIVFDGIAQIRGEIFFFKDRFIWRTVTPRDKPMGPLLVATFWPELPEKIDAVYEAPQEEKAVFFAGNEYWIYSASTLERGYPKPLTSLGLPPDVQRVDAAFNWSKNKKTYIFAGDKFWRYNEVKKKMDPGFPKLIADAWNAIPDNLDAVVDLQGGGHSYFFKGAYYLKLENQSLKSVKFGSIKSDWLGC

[5] = target: Botulinum neurotoxin type A (Clostridium botulinum) (UniProt P0DPI0); assay: Inhibition of Clostridium botulinum BoNT/A light chain-mediated SNAP-25 substrate cleavage preincubated for 15 mins in presence of cysteine before substrate addition by FRET assay
Outline: (§2)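 The potential inactivator (2.5 or 5 mM) was preincubated with compound in the assay mixture for 15 min at 37 °C. 17-mer SNAP-25 substrate and BoNT/A LC were then added, and activity was read in the FRET assay (37 °C, 40 min, ex 398/em 485 nm).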

[6] = target: Matrix metalloproteinase-9 (Homo sapiens, UniProt P14780); assay: Inhibition of human MMP9
Matrix metalloproteinase-9, sequence (P14780 whole entry): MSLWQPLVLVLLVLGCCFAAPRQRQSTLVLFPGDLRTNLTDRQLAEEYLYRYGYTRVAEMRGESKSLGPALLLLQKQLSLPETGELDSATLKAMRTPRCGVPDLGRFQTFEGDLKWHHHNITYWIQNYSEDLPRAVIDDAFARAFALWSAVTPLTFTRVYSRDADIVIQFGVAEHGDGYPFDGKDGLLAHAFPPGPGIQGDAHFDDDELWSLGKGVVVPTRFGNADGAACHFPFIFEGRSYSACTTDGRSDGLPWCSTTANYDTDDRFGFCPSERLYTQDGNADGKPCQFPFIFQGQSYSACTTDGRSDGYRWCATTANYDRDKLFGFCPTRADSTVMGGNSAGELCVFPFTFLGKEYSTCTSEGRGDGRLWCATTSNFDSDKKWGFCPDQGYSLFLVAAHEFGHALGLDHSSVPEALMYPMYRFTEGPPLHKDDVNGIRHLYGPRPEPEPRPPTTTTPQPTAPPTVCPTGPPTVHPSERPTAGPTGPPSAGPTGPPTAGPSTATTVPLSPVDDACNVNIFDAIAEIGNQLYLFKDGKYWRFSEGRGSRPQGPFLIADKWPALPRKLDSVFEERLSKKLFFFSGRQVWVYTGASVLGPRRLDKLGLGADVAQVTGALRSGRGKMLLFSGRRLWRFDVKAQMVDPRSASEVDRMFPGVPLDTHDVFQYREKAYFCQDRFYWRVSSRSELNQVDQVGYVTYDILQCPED

[7] = target: T2, Botulinum neurotoxin type A; assay: Inhibition of Clostridium botulinum BoNT/A light chain after 40 mins by HPLC assay
Outline: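 Incubation was at 37 °C for 40 min with 6 nM BoNT/A LC and 60 μM 17-mer SNAPtide substrate. Samples were separated by reverse-phase C18 HPLC, effluent was monitored at 365 nm, and peaks were quantified by integration.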

[8] = target: Botulinum neurotoxin type A (Clostridium botulinum) (UniProt P0DPI0); assay: Inhibition of Clostridium botulinum BoNT/A light chain-mediated SNAP-25 substrate cleavage preincubated for 15 mins in presence of zinc ion before substrate addition by FRET assay; outline: as §2
[9] = target: Botulinum neurotoxin type A (Clostridium botulinum) (UniProt P0DPI0); assay: Inhibition of clostridium botulinum BoNT/A light chain assessed as residual activity using SNAP-25 as substrate at 50 uM after 90 mins measured after dialysis by FRET-based assay relative to 6-(4,5-dihydro-1H-imidazol-2-yl)-2-(4-(4-(4,5-dihydro-1H-imidazol-2-yl)phenoxy)phenyl)-1H-indole
Outline: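 BoNT/A LC was co-incubated with inhibitor or a DMSO-equivalent control at 37 °C for 90 min. Samples were then dialysed (3,500 MWCO) against 20 mM HEPES pH 7.4, 10% glycerol, 0.05% Tween-20 for 20–24 h at 2–8 °C. Remaining activity was measured by the standard FRET assay.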

[10] = target: Botulinum neurotoxin type A (Clostridium botulinum) (UniProt P0DPI0); assay: Inhibition of Clostridium botulinum BoNT/A light chain-mediated SNAP-25 substrate cleavage preincubated for 15 mins in presence of glutathione before substrate addition by FRET assay; outline: as §2
[11] = target: Botulinum neurotoxin type A (Clostridium botulinum) (UniProt P0DPI0); assay: Ratio of Kinact to Ki for clostridium botulinum BoNT/A light chain
Outline: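 BoNT/A LC was incubated with selected inhibitor concentrations for various times. Remaining activity was then measured by the FRET assay, and kobs/[I] was derived from the plotted data using a published method.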

[12] = target: T4, Botulinum neurotoxin type B (Clostridium botulinum, UniProt P10844); assay: Inhibition of Clostridium botulinum BoNT/B light chain after 40 mins by FRET-based assay
T4 sequence (P10844 whole entry): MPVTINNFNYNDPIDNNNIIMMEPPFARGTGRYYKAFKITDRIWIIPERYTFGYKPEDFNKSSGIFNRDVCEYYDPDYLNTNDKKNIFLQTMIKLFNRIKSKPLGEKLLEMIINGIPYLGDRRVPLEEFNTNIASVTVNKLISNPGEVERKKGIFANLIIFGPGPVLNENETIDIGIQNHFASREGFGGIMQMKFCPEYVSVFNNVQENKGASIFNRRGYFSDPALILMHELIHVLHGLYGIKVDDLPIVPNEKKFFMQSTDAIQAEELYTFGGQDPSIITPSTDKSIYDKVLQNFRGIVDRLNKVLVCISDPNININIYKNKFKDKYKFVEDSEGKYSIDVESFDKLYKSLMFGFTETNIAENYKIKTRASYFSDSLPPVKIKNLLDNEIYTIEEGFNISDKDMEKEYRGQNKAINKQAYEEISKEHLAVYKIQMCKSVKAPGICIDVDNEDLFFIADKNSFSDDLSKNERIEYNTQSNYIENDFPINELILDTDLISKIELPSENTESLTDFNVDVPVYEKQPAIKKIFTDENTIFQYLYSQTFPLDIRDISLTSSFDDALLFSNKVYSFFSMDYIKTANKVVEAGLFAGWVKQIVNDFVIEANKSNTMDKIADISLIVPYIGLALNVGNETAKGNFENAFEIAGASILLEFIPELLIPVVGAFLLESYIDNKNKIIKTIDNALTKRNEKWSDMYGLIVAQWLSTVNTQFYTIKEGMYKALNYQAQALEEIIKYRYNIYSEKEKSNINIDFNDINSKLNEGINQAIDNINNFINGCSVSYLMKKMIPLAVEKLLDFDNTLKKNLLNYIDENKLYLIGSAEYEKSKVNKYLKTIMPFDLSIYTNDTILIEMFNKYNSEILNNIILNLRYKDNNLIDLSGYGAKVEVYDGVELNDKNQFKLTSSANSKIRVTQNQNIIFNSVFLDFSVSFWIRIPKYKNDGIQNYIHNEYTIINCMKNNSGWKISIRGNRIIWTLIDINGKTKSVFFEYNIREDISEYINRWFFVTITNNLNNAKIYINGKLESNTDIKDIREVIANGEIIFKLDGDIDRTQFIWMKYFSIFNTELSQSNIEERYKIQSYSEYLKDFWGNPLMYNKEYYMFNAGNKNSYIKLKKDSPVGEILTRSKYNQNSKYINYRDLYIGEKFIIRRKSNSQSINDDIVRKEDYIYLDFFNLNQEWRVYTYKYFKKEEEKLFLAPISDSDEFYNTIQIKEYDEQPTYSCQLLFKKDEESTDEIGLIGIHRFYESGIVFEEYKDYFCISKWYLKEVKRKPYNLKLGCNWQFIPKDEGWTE

Interstitial collagenase = target: T5, Interstitial collagenase (Homo sapiens, UniProt P03956); assay: Inhibition of human MMP1
T5 sequence (P03956 whole entry): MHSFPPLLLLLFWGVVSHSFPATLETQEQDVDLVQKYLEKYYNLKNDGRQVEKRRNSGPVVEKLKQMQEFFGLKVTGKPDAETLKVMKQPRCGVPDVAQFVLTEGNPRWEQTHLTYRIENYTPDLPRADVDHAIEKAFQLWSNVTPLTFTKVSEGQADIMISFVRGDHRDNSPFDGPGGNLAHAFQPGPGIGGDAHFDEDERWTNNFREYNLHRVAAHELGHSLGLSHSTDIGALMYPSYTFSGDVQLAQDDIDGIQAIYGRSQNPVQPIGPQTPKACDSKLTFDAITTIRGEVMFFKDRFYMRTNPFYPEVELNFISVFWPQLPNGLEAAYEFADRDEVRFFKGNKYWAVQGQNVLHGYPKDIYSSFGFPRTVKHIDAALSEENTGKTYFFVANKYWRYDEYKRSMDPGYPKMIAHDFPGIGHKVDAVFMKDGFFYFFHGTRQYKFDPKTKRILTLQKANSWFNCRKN

[13] = target: T2, Botulinum neurotoxin type A; assay: Inhibition of Clostridium botulinum BoNT/A light chain-mediated SNAP-25 substrate cleavage preincubated for 90 mins by FRET assay
Outline: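 Compound was preincubated with BoNT/A LC for 90 min before the 40-min FRET assay (20 μM SNAP-25 peptide, 2 nM enzyme, 37 °C, ex 398/em 485 nm). IC50 is the concentration giving 50% inhibition.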

[14] = target: Botulinum neurotoxin type A (Clostridium botulinum) (UniProt P0DPI0)
[15] = target: T2, Botulinum neurotoxin type A; assay: Inhibition of Clostridium botulinum botulinum neurotoxin type A light chain; outline: as §1

Structure (SMILES) | IC50 (Lethal factor) [µM] | IC50 [1] [µM] | further results
N#C/C(=C\c1c(Cl)ncnc1Cl)c1nc2ccccc2[nH]1 | > 100 |  | 
N#C/C(=C\c1cc(-c2ccccc2)cnc1Cl)c1nc2ccccc2[nH]1 | > 100 | > 100 | 
N#C/C(=C\c1ccc(-c2cccs2)s1)c1cc2ccccc2[nH]1 | > 100 | > 100 | 
COc1cc(/C=C(\C#N)c2nc3ccccc3[nH]2)cc(Cl)c1O | > 100 | 59 | 
Cn1c(/C(C#N)=C/c2ccc(-c3cccs3)s2)[n+](C)c2ccccc21 |  | > 100 | 
Cc1ccc(/C=C(\C#N)c2nc3ccccc3[nH]2)s1 | > 100 | > 100 | 
N#C/C(=C\c1ccc(-c2cccs2)o1)c1nc2ccccc2[nH]1 | > 100 | > 100 | 
COc1ccc(/C=C(\C#N)c2nc3ccccc3[nH]2)cc1OC | > 100 | > 100 | 
N#C/C(=C\c1c[nH]c2cccc([N+](=O)[O-])c12)c1nc2ccccc2[nH]1 | > 100 | > 100 | 
COc1ccc(/C=C(\C#N)c2nc3ccccc3[nH]2)cc1F | > 100 | > 100 | 
Cc1c(/C=C(\C#N)c2nc3ccccc3[nH]2)sc2ccccc12 | > 100 | > 100 | 
N#C/C(=C\c1c[nH]c2ccc(Br)cc12)c1nc2ccccc2[nH]1 |  | > 100 | inhibition [2]: 60%
N#C/C(=C\c1cccs1)c1nc2ccccc2[nH]1 | > 100 | > 100 | 
N=C(N)c1ccc(Oc2ccc(-c3cc4ccc(C(=N)N)cc4[nH]3)cc2)cc1 |  |  | inhibition [3]: 42%
N#C/C(=C\c1ccc(-c2ccco2)s1)c1nc2ccccc2[nH]1 | > 100 | 59 | 
N#C/C(=C\c1c[nH]c2c1ccc1ccccc12)c1nc2ccccc2[nH]1 | > 100 | > 100 | 
N#C/C(=C\c1ccc(-c2cccs2)s1)c1nc2ccccc2o1 |  | > 100 | 
N#C/C(=C\c1ccc(-c2ccccc2)cc1)c1nc2ccccc2[nH]1 | > 100 | 86 | 
COc1ccc(/C=C(\C#N)c2nc3ccccc3[nH]2)cc1I | 74 | 7.2 | IC50 [4]: > 100 µM; inhibition [3]: < 10%; inhibition [5]: inactive; IC50 [6]: > 100 µM; IC50 [7]: 10 µM; inhibition [8]: Active; Ratio [9]: 0.99; inhibition [10]: inactive; Ratio [11]: 979 M⁻¹ s⁻¹; IC50 [12]: > 100 µM; IC50 (Interstitial collagenase): > 100 µM
N#C/C(=C\c1ccc(-c2cccs2)s1)c1ccc2ccccc2n1 | > 100 | > 100 | 
N#C/C(=C\c1ccc(-c2cccs2)s1)c1nc2ccccc2[nH]1 | > 100 | 26 | IC50 [4]: > 100 µM; inhibition [3]: 58%; inhibition [5]: Active; IC50 [6]: > 100 µM; IC50 [7]: 29 µM; inhibition [8]: Active; Ratio [9]: 1.13; IC50 [13]: 17 µM; inhibition [10]: Active; TDI [14]: Active; Ratio [11]: 326 M⁻¹ s⁻¹; IC50 [12]: > 100 µM; IC50 (Interstitial collagenase): > 100 µM
CSCC[C@H](NC(=O)[C@H](CCCCN)NC(=O)[C@@H](NC(=O)[C@H](C)NC(=O)[C@H](CCCNC(=N)N)NC(=O)C(S)Cc1ccccc1)[C@@H](C)O)C(=O)N[C@@H](CC(C)C)C(=O)O (stereo partly specified) (X1-RATKML-OH) |  |  | Ki [15]: 330 nM
COc1ccc(/C=C(\C#N)c2nc3ccccc3[nH]2)cc1Cl | > 100 | > 100 | 
COc1ccc(/C=C(\C#N)c2nc3ccccc3[nH]2)cc1Br | > 100 | > 100 | 
Cc1cc(/C=C(\C#N)c2nc3ccccc3[nH]2)sc1C | > 100 | > 100 | 
N#C/C(=C\c1ccc(-c2cccs2)s1)c1nc2ccccc2s1 | > 100 | > 100 | 
